Data from the EternaBench riboswitch data.

System: MS2 coat protein
Assay: apparent Kd, MS2 coat protein; higher = weaker binding; RNA-MaP array; tryptophan 2.4 mM where present
Procedure, shortened: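 Green signal from SNAP-549-labelled MS2 coat protein was normalised to red-channel RNA signal and to the median Fmax of control clusters. The protein was titrated from 0.7 or 1.5 nM, doubling to 3 µM, without and then with constant ligand, over designs transcribed by stalled E. coli RNA polymerase on Illumina sequencing-chip clusters, in 100 mM Tris-HCl pH 7.5, 80 mM KCl, 4 mM MgCl2, BSA, DTT, yeast tRNA and Tween-20. The apparent Kd is the median of filtered per-cluster binding-curve fits.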

[1] = designed as: OFF switch for tryptophan, no ligand
[2] = ligand present: tryptophan, designed as: OFF switch for tryptophan
[3] = designed as: ON switch for tryptophan, no ligand
[4] = ligand present: tryptophan, designed as: ON switch for tryptophan

Sequence	apparent Kd [1] [nM]	apparent Kd [2] [nM]	apparent Kd [3] [nM]	apparent Kd [4] [nM]
UAAUAAGUACCGGUUCUCAGAUCCUCAUGUCGAGGACCGGUACGGCCGCCACUCGAAACAUGAGGAUCACCCAUGUAAUAAUAAU	36.2	31.7		
GGUUACUCUACGGCCGCCACUGUAAUGUAAAGAUUCCUGUACAUGACAUGAGGAUCACCCAUGUGCAGGACCGGGUAGUGUAACC			194	52.6
GGUUACUCUACGGCCGCCACUGAACAUGAGGAUCACCCAUGUAAUGUUCAGACGUCUUUAGACGACAGGACCGGGUAGUGUAACC			178	151
AUGACUCACAAAGAAGAUAAAAUGGGUGAACGAGGACCGGUACGGCCGCCACUCGGACAUGAGGAUCACCCAUGUCCAUGUGCAA	22.1	28.8		
ACCGCGGUAUCGGCCGCCACUUGUGGGUUAAAUCUGGUACAUGAGGAUCACCCAUGUGUCUCCUCGAGGACCGGGAUAGCGUGAC			158	23.9
UGGGUACCGACGGCCGCCACUGACUAUAGACAUGAGGAUCACCCAUGUAGAGAUCCUAGACUACCCAGGACCGGGUCUGGUGCUA	124	220		
CCUAUGCAGUCGGCCGCCACUGAACAUGAGGAUCACCCAUGUAUAUAAAGAUCCUGAUAUAAUAACAGGACCGGGACUGUAUAGG	59.7	157		
UUACAUGAGGAUCACCCAUGUUUACUAUGUCGAGGACCGGUACGGCCGCCACUCGUAUUUGAUGAUUUAGGUGCCACAAGUUAUU	21.2	20.5		
AAAUGUACGUCGGCCGCCACUGCGCUGAAGACAGUCACAUGAGGAUCACCCAUGUACGACAAGGGUAGGACCGGGAUGUGAGGGU			91.4	44.7
